# Screening results deposited in PubChem by several laboratories.
# Sampled rows, rich in hits. Any-hit rate of the full collection: about 3.9%.
# STAT3 act: IL-6 driven STAT3 reporter potentiators, primary screen, U3A cells, luciferase, luminescence, MLSCN library. IL-6 STAT3-luciferase reporter; 100% = signal with IL-6 EC80 alone. activation (% of control), % at 5.6 µM. 190,000 tested, 0.91% active;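 active = activation above the screen-wide mean of compound activation plus 3 SD, cut at about 130% in these data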;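 also: 0% = background luminescence of wells with medium and substrate only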
#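 Assay system – human STAT1-deficient U3A cells with stable STAT3-luciferase reporter · Also added – IL-6 (33 ng/mL) · Schedule – compound 1 h, then IL-6 6 h at 37 °C · Technique – reporter luminescence signal · Evaluation – % activation versus median of IL-6-stimulated wells · Benchmarks – IL-6-only wells as 100% reference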
# Pf gamet viab: late stage P. falciparum gametocyte viability inhibitors, primary screen, ATP luminescence, HTS | P. falciparum stage V gametocytes, 24 h | inhibition, % at 10.9 µM | 150,000 tested, 0.065% active | AID 743093, 2013;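 active = inhibition above the mean plus 3 SD of compounds within the control limits, set per campaign, cut at about 38% in these data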;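 also: 0% = DMSO wells and 100% = medium only without gametocytes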
# NF-kB neuron act: activators of NF-kB expression in neurons, primary screen, cell-based, HTS | fold change at 12.5 µM | human neuronal cells, NF-kB reporter expression; active compounds read high | 190,000 tested, 1.6% active; in the data active = fold change above about 3.3
# STAT1 act: STAT1 signaling activators, primary screen, cell-based, HTS, luciferase reporter. NIH 3T3 STAT1-luciferase reporter, IFN-gamma, luminescence; 100% = IFN-gamma alone, no compound. activation (% of control), % at 5.5 µM. 200,000 tested, 2.6% active. AID 932, 2007;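 active = activation above the screen-wide mean activation plus 3 SD, cut at about 130% in these data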;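 also: raw ratio to IFN-gamma control signal so 100% means no change and 0% no light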
# APP 5'UTR act: activators of APP 5'UTR luciferase reporter, primary screen, SH-SY5Y cells; AID 1276, 2008; 190,000 tested, 1% active; activation, % at 2 µM; SH-SY5Y APP 5'UTR luciferase reporter, luminescence; zero percent = DMSO vehicle wells;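 active = activation above a set limit, based on mean plus 3 SD of controls, cut at about 140% in these data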
# STAT1 inh: STAT1 signaling inhibitors, primary screen, cell-based, HTS, luciferase reporter; NIH 3T3 STAT1-luciferase reporter, IFN-gamma, luminescence; inhibition, % at 5.5 µM; 200,000 tested, 0.35% active;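 active = inhibition above a set limit, the mean inhibition across all tested compounds plus 3 SD, cut at about 34% in these data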;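 also: 0% = IFN-gamma with DMSO and 100% = IFN-gamma with 300 µM nifuroxazide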
# STAT1 act conf: STAT1 signaling activators, confirmation, cell-based, HTS, luciferase reporter | NIH 3T3 STAT1-luciferase reporter, IFN-gamma potentiation, luminescence; 100% = IFN-gamma EC80 alone, no compound | 1,200 tested, 97% active | activation (% of control), % at 5.7 µM | shares compounds with STAT1 act;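 active = activation above a set limit carried over from the earlier primary STAT1 screen, cut at about 140% in these data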;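 also: simple ratio to median IFN-gamma plus DMSO wells so 0% means no light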
# NFkB act STAT1ct: NF-kB reporter activators, TNF-alpha stimulated, counter-screen for STAT1 activator project, cell-based, HEK293T, luciferase luminescence; shares compounds with STAT1 act; 1,200 tested, 43% active; AID 1306, 2008; activation (% of control), % at 5.7 µM; 100% = TNF-alpha with vehicle only;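 active = activation above the mean of solvent-only control wells plus 3 SD, set per campaign, cut at about 130% in these data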;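 also: TNF-alpha given at a submaximal dose yielding about 80% of full reporter signal; values are well signal over median control so 100% means no change and 0% no light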
# STAT3 act 2: STAT3 reporter activation by STAT1 hits, confirmation, counter-screen for STAT1 activator project, U3A cells, luciferase, luminescence | 1,200 tested, 46% active | IL-6; cells lack STAT1; 100 = IL-6 alone, no compound effect | shares compounds with STAT1 act | activation (% of control), % at 5.7 µM;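 active = activation above the solvent-only control well mean plus 3 SD, set per plate batch, cut at about 110% in these data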;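 also: 0% = no luminescence and 100% = median IL-6 plus DMSO wells; higher means more STAT3 reporter activation so hits are non-selective activators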
# * marks the source's active call; other numbers are inactive results; / = no result shown.
SMILES,STAT3 act,Pf gamet viab,NF-kB neuron act,STAT1 act,APP 5'UTR act,STAT1 inh,STAT1 act conf,NFkB act STAT1ct,STAT3 act 2
Cn1cc([N+](=O)[O-])c(C(=O)n2cccn2)n1,/,-0.7,/,/,/,/,/,/,/
O=Cc1cn(-c2ccccc2)nc1-c1ccc2c(c1)OCCO2,107.5,/,6.9*,159.6*,140.0*,-75.2,193.4*,133.7*,109.5
O=C(CN1CCN(C(=O)c2ccco2)CC1)Nc1ccc2c(c1)OCCO2,93.1,/,0.73,100.7,13.5,-0.7,/,/,/
Cc1cccc2c1-c1sc(C(=O)Nc3cccc([N+](=O)[O-])c3C)cc1CO2,86.0,-7.8,0.98,97.8,5.5,2.5,/,/,/
N#CCCN/N=C(/Cc1nc2ccccc2[nH]1)c1cccc(Cl)c1,132.8,/,0.77,97.9,21.7,2.3,/,/,/
C=CCn1c(=O)c(C(=O)Nc2ccccc2S(N)(=O)=O)c(O)c2ccccc21,130.7,1.7,3.15,170.6*,46.4,-79.0,186.9*,129.1,146.0*
Cc1cc(NCc2ccccn2)nc2ccccc12,83.4,-0.1,1.27,89.4,-4.5,11.5,/,/,/
NC(=O)c1ccccc1N/C=C/C(=O)c1ccc(F)cc1,68.8,/,4.19*,153.8*,136.2*,-58.9,189.1*,111.7,91.5
CCOc1ccccc1C(=O)Nc1nnc(Cc2ccc(OC)c(OC)c2)s1,/,-12.0,/,/,/,/,/,/,/
O=[N+]([O-])c1ccc(N2CCN(c3ccc(Cl)nn3)CC2)cc1NC1CC1,87.9,5.9,/,91.2,-1.7,8.7,/,/,/
CC(C)(C)C1C/C(=C/c2ccccn2)C(=O)/C(=C/c2ccccn2)C1 (stereo not given),61.7,/,0.18,221.4*,-94.7,-131.5,198.6*,32.0,72.3
Cc1cccc(NC(=O)CCSc2ccccn2)c1,107.8,11.5,1.52,106.0,16.4,-6.7,/,/,/
CCC(C)C(NC(=O)OC(C)(C)C)C(=O)NC(C)C(N)=O (stereo not given),92.3,14.9,1.05,96.4,21.5,2.0,/,/,/
O=C(CC1C(=O)NCCN1CC1CCCCC1)NCc1cccc(F)c1F (stereo not given),107.0,-35.8,1.07,115.0,24.2,-18.3,/,/,/
OCCN(/C=N/c1nc(-c2ccc(Br)cc2)cs1)CCO,95.8,/,1.8,116.0,41.9,-17.4,/,/,/
COc1ccccc1NC(CC(=O)c1ccccc1)C(=O)OCC(=O)c1ccc(F)cc1 (stereo not given),79.8,9.7,1.22,160.9*,89.2,-69.4,185.2*,127.4,102.4
CCOC(=O)Cc1nc(-c2ccc(Cl)cc2)n[nH]1,90.9,-6.9,1.61,105.3,3.5,-5.5,/,/,/
O=C(Nc1ccc2c(c1)OCO2)O[C@@H]1C[C@H]2CCC(=O)N3CC[C@@H](C1)[C@@H]23,/,-15.8,/,/,/,/,/,/,/
COCCNC(=O)/C(=C/c1ccccc1Cl)c1ccccc1,103.2,-59.1,1.12,108.3,19.8,-9.5,/,/,/
COC(=O)c1cn[nH]c1NC(=S)Nc1ccc(C)cc1Cl,59.1,/,1.54,170.0*,169.1*,-76.5,306.6*,127.0,98.4
Clc1ccc(-n2ncc3c(NCC4CCCO4)ncnc32)cc1 (stereo not given),85.0,/,3.43*,162.9*,155.7*,-65.9,254.3*,132.9,109.6
C/C(=N/NC(=O)c1ccco1)c1ccc(NC(=O)c2ccc(F)cc2)cc1,99.6,/,1.04,155.3*,56.0,-63.1,125.1,118.3,96.3
COc1ccccc1-c1nc(-c2ccncc2)no1,91.5,-7.6,2.31,159.4*,106.3,-65.3,188.5*,131.3,110.6*
N/C(=N\OC(=O)c1ccco1)c1ccc(Br)cc1,89.7,10.3,3.71*,161.7*,173.1*,-67.5,157.8*,122.7,101.6
CN(C)c1ccc(C(=O)OCC(=O)c2cccs2)cc1,70.1,-9.0,5.21*,172.0*,102.7,-79.4,214.7*,122.5,104.1
SMILES,STAT3 act,Pf gamet viab,NF-kB neuron act,STAT1 act,APP 5'UTR act,STAT1 inh,STAT1 act conf,NFkB act STAT1ct,STAT3 act 2
CC(C)(c1ccccc1)c1ccc(OCC(O)CNC2CCN(Cc3ccccc3)CC2)cc1 (stereo not given),99.7,-29.3,2.35,100.3,-6.0,0.3,/,/,/
CC(=Nc1ccc(O)cc1)c1sc2ccccc2c1O,92.9,14.2,13.3*,169.6*,170.7*,-76.5,230.5*,150.1*,104.1
COc1ccc(-c2nc(-c3ccc(Br)cc3)no2)c(OC)c1,104.9,-10.9,6.05*,154.7*,94.1,-59.3,233.3*,131.9,112.1*
C=CCNc1ncnc2c1cnn2-c1ccc(OC)cc1,71.4,-22.0,4.54*,177.7*,148.5*,-84.7,233.9*,126.0,107.6
O/N=C(/CCc1ccccc1)c1ccc2c(c1)OCCO2,104.7,-0.7,2.55,154.8*,57.6,-59.1,154.5*,124.2,109.8
CCOC(=O)c1sc2nc3c(cc2c1N)COC(C)(CC)C3 (stereo not given),83.9,0.5,7.32*,200.8*,174.8*,-110.5,287.2*,145.6*,108.4
Cn1nnc2cc(C(=O)Nc3cccnc3)ccc21,84.5,/,1.23,107.0,19.0,-7.5,/,/,/
CC(=O)Nc1cccc(NC(=O)c2cc3ccccc3o2)c1,92.5,11.5,3.44*,156.5*,125.1,-61.6,178.3*,135.5*,109.2
c1ccc2cc(OCc3nc4ccccc4[nH]3)ccc2c1,78.6,/,5.12*,163.0*,184.3*,-67.5,200.4*,129.8,100.7
CCCC1CC(C(=O)Nc2ccccc2)C(=O)O1 (stereo not given),/,4.1,/,/,/,/,/,/,/
Cc1[nH]n(C(N)=S)c(=O)c1N=Nc1ccc2ccccc2c1,128.3,-1.6,5.86*,172.3*,134.0,-78.2,208.3*,123.1,146.3*
COc1ccnc(Oc2ccccc2)c1C(=O)N/C=N/OCc1ccccc1F,109.3,16.0,0.79,94.5,-22.2,4.4,/,/,/
COc1ccc(Cn2c(-c3ccccc3C)nc3c(c(=O)c4ccccc4n3C)c2=O)cc1,/,17.6,/,/,/,/,/,/,/
Cc1ccc2nc(SCn3nnc4ccccc4c3=O)[nH]c2c1,124.1,9.2,3.77*,163.2*,175.0*,-70.1,180.0*,119.5,129.2*
